Shown are actives, neighbours in structure and some others; about 1.8% of the full set was active somewhere.
M4 PAM – human M4 muscarinic receptor positive allosteric modulators, primary screen, CHO-K1 cells, Fluo-8 calcium fluorescence; activation, % at 3 µM; CHO-K1 hM4/Gqi5, ACh EC20; 0% = ACh EC20, 100% = maximal ACh; actives 0.4% (n = 360,000); Muscarinic acetylcholine receptor M4 (Homo sapiens), P08173; AID 624126, 2012;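 active = activation above its plate's cutoff, the mean activation of sample wells plus 3 SD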
Target sequence (P08173 whole entry, looked up): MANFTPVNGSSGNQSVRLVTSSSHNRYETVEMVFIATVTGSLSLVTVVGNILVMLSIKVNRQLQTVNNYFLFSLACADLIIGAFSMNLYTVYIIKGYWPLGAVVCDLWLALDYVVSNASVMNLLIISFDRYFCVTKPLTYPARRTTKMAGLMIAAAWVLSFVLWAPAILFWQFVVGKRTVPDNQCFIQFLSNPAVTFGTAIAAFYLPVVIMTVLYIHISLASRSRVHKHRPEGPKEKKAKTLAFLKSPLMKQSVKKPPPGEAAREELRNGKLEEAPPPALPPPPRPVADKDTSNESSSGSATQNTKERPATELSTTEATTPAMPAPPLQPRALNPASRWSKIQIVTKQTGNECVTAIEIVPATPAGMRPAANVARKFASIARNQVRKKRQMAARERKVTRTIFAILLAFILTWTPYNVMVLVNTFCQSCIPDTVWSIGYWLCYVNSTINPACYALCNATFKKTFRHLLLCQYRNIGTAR
M5 PAM – human M5 muscarinic receptor positive allosteric modulators, primary screen, CHO-K1 cells, Fluo-8 calcium fluorescence; Muscarinic acetylcholine receptor M5 (Homo sapiens), P08912; CHO-K1 hM5, ACh EC20 PAM; 0% = ACh EC20, 100% = ACh EC100; activation, % at 3 µM; actives 0.3% (n = 360,000);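 active = activation above the run cutoff, the mean activation of all test compounds plus 3 SD, cut at about 18% in these data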
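Test system: CHO-K1 hM5 cells / Doses: single-point, 3 µM nominal / Times: Post-acetylcholine fluorescence recording 140 s / Technique: Fluo-8 calcium fluorescence / Measure: Max/basal fluorescence ratio as % of EC20–EC100 ACh window / Benchmarks: low control EC20 acetylcholine (0%), high control EC100 acetylcholine (100%) / Replicates: one well per compound, no replicates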
M5 ag – human M5 muscarinic receptor agonists, primary screen, CHO-K1 cells, Fluo-8 calcium fluorescence. CHO-K1 hM5 cells; 0% DMSO wells, 100% maximal acetylcholine response. activation, % at 3 µM. actives 0.19% (n = 360,000). AID 624037, 2012;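 active = activation above the run's mean over test compounds plus 3 SD, cut at about 23% in these data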;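 also: signal is peak over basal fluorescence ratio across the kinetic read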
M4 ag – human M4 muscarinic receptor agonists, primary screen, CHO-K1 cells, Fluo-8 calcium fluorescence. Muscarinic acetylcholine receptor M4 (Homo sapiens), P08173. CHO-K1 hM4/Gqi5; vehicle 0%, full acetylcholine response 100%. activation, % at 3 µM. actives 0.14% (n = 360,000);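 active = activation above the run mean over all test wells plus 3 SD, cut at about 32% in these data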;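 also: peak over basal fluorescence ratio per well then scaled between controls; 0% = DMSO wells and 100% = acetylcholine at EC100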
CHRM4 antagonist – human M4 muscarinic receptor antagonists, primary screen, CHO cells, Fluo-8 calcium fluorescence | Muscarinic acetylcholine receptor M4 (Homo sapiens), P08173 | CHO-hM4 cells, ACh EC80 | inhibition, % at 3 µM | actives 0.73% (n = 360,000);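 active = inhibition above its plate's cutoff, the mean inhibition of sample wells plus 3 SD, cut at about 27% in these data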;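 also: 0% = acetylcholine EC80 with DMSO and 100% = DMSO without agonist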
M5 antag – human M5 muscarinic receptor antagonists, primary screen, CHO cells, Fluo-8 calcium fluorescence; inhibition, % at 3 µM; AID 624040, 2012; Muscarinic acetylcholine receptor M5 (Homo sapiens), P08912; actives 0.59% (n = 360,000); CHO-hM5 cells, ACh EC80;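 active = inhibition above a per-plate cutoff, the mean of that plate's test compounds plus 3 SD, cut at about 27% in these data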;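 also: 0% = acetylcholine EC80 with DMSO and 100% = DMSO without agonist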
Starred values were filed as active, the others as inactive.

SMILES	M4 PAM	M5 PAM	M5 ag	M4 ag	CHRM4 antagonist	M5 antag
COc1ccccc1NC(=O)CSCc1nc2ccccc2[nH]1	21*	-2	-2	2	-4	-1
CCCCCn1nnc2c(=O)oc3ccccc3c21	28*	3	-2	2	-5	0
Cc1cc(C)c2c(=O)n(CC(=O)Nc3ccc(Br)c(C)c3)sc2n1	4	2	1	2	7	6
CCCN(C(=O)CSCc1ccc(C)cc1)c1c(N)n(Cc2ccccc2)c(=O)[nH]c1=O	6	2	0	0	-6	-4
CC1=Nn2c(nnc2-c2cc(-c3ccccc3)n[nH]2)SC1	11	3	-4	1	-14	-5
O=c1c2ccccc2nc2sc(Nc3cccc(Cl)c3)nn12	-1	20*	6	1	7	-15
CCN(CC)CCOC(c1ccccc1)c1ccc(C)cc1 (stereo not given)	-17	-19	-8	2	43*	75*
COc1cc(Cl)c(C)cc1Nc1ncccn1	5	5	-3	0	-27	-6
CC(C)NC(=O)NC(=O)COC(=O)C1CCCN1C(=O)c1cccs1 (stereo not given)	1	-3	0	1	4	7
COc1cccc(C(=O)Nc2sc3c(c2C#N)CCN(C(C)=O)C3)c1	-4	-3	6	4	-2	3
Cc1cc(C)n(-c2ccc(C(=O)N3CCN(S(=O)(=O)c4ccc(OC(F)(F)F)cc4)CC3)cc2)n1	2	0	0	3	2	-2
COc1ccc(Cl)cc1NC(=O)C(OC)c1ccccc1 (stereo not given)	2	10	-9	-1	0	-1
COc1ccc2c(c1)-c1nc(NC(=O)c3ccco3)sc1CC2	0	11	19	6	-9	-13
CN1CCC(=C2c3ccccc3Sc3ccccc32)CC1	-18	-19	0	10	99*	99*
CC1(C(=O)Nc2ccc3c(c2)OCCO3)CCN1C(=O)Cc1ccc(-c2ccccc2)cc1 (stereo not given)	-4	-14	6	10	15	30*
CSc1ccc(CN(C)C(=O)C(c2ccccc2)c2ccccc2)cc1	-11	-3	-2	5	1	3
CC1(C(=O)NS(=O)(=O)c2cccc(C#N)c2)CCN1C(=O)C1(c2ccc(Cl)cc2)CCC1 (stereo not given)	0	-3	1	1	-6	1
COc1ccccc1NS(=O)(=O)c1cccc(NC(=O)Nc2cccc(Cl)c2)c1	-15	-19	5	18	47*	59*
CC(C)(C)N1C(=O)c2ccccc2NC(=O)N1Cc1ccc(Br)cc1	1	0	-13	0	-9	-5
COc1ccc(C2=NOC(Cn3nc(C(=O)NCc4ccccc4OC)cc3-c3ccccc3)C2)cc1 (stereo not given)	-12	-37	2	19	30*	20
COc1cccc(CNC(=O)CN(c2ccc(C(C)C)cc2)S(=O)(=O)c2c(C)noc2C)c1	-3	5	-4	1	-7	-3
CC(=O)c1cccc(NC(=O)c2cccc(S(=O)(=O)N3CCOCC3)c2)c1	-1	-2	-1	3	5	5
CC(C)C(=O)Nc1ccc(C(=O)Nc2ccc(S(=O)(=O)N3CCOCC3)cc2)cc1	-3	6	-2	1	-1	4
CCN(CC)S(=O)(=O)c1ccc(N2CCOCC2)c(NC(=O)c2ccc3ccccc3c2)c1	13	1	1	1	-4	4
Cc1ccc(-c2nnc(N3CCOCC3)c3ccccc23)cc1S(N)(=O)=O	1	19*	5	0	-8	-5
SMILES	M4 PAM	M5 PAM	M5 ag	M4 ag	CHRM4 antagonist	M5 antag
CC(C)c1ccc(N2C(=O)CSC23C(=O)N2CCCc4cccc3c42)cc1 (stereo not given)	-34	-23	-11	-2	90*	48*
O=C(NC1CCCCC1)N1CCc2ccccc2C1	-5	-3	-6	1	1	7
CCOc1ccc(NC(=O)CN2C(=O)NC(C)(c3ccc(OC(F)F)cc3)C2=O)cc1 (stereo not given)	-10	2	17	51*	11	20
CN(C)c1cc[n+](CC(=O)N2c3ccccc3Sc3ccccc32)cc1	-26	-10	-15	0	48*	14
CCOC(=O)/C(=C\c1ccccc1)NC(=O)c1ccccc1	0	19*	4	2	-6	-19
Cc1ccc(NC(=S)N(CCCN2CCOCC2)Cc2cccs2)c(C)c1	0	4	-4	1	-9	4
Cc1cc(N)n(-c2ccc([N+](=O)[O-])cc2)n1	10	20*	5	3	-15	-18
O=C(c1ccccc1)N1CCN=C1SCc1ccc([N+](=O)[O-])cc1	-16	-9	-6	0	29*	4
Cc1c(P(=S)(c2ccccc2)c2ccccc2)[n+]2ccccc2n1CCc1ccccc1	-15	-7	-4	1	56*	12
Cc1ccc(NC(=O)c2ccccc2NS(=O)(=O)c2ccc(F)cc2)cc1S(=O)(=O)N1CCCCC1	-10	-18	6	11	9	35*
COc1cc(NC(=O)c2cc3nc(C)cc(C)n3n2)c(OC)cc1Cl	28*	7	-4	1	2	-10
